Measured values reported in ChEMBL document CHEMBL5154715, “Phenolic Lipids Derived from Cashew Nut Shell Liquid to Treat Metabolic Diseases” (J Med Chem, 2022).
Active and inactive are the calls of the source. No cut-off for these calls is given here.

Legend:
[1] = Elimination rate constant in C57BL/6 mouse at 100 mg/kg, po […] by LC-MS/MS analysis; type: ADME, organism-based; conditions: in vivo
[2] = Tmax in C57BL/6 mouse at 40 mg/kg, ip […] by LC-MS/MS analysis; type: ADME, organism-based; conditions: in vivo
[3] = target: T1, Peroxisome proliferator-activated receptor gamma (Mus musculus) (UniProt P37238); test: Agonist activity at human PPARgamma in mouse 3T3-L1 cells assessed as induction of adipogenic differentiation at 25 uM measured after 11 days by Oil Red O staining analysis; type: cell-based; conditions: filed as agonist, time 11.0 day
T1 sequence (whole entry): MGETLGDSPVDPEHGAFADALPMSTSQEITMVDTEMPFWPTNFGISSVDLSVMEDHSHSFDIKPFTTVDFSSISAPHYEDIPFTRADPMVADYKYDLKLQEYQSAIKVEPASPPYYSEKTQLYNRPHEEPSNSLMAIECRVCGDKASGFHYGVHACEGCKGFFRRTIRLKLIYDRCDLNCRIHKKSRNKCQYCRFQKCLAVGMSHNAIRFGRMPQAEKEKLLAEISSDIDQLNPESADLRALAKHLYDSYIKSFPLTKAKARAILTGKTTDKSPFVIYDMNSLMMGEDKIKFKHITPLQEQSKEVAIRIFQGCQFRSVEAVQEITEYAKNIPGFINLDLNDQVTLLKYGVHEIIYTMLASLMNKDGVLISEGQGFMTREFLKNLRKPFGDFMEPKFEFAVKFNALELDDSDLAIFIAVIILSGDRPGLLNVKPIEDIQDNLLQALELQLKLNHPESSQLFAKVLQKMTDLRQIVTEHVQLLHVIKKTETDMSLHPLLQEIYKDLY
Outline: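 3T3-L1 cells differentiated for 11 days (IBMX/dexamethasone/insulin induction, then insulin, then maintenance medium) with 25 μM compound or 10 μM rosiglitazone from day 0. Cells formalin-fixed and stained with 0.6% Oil Red O. Lipid quantified spectrophotometrically after dye extraction.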

[4] = target: T2, Peroxisome proliferator-activated receptor gamma (Homo sapiens, UniProt P37231); test: Agonist activity at human PPARgamma expressed in HEK293 cells by luciferase/beta-galactosidase reporter gene assay; type: cell-based
T2 sequence (P37231 whole entry): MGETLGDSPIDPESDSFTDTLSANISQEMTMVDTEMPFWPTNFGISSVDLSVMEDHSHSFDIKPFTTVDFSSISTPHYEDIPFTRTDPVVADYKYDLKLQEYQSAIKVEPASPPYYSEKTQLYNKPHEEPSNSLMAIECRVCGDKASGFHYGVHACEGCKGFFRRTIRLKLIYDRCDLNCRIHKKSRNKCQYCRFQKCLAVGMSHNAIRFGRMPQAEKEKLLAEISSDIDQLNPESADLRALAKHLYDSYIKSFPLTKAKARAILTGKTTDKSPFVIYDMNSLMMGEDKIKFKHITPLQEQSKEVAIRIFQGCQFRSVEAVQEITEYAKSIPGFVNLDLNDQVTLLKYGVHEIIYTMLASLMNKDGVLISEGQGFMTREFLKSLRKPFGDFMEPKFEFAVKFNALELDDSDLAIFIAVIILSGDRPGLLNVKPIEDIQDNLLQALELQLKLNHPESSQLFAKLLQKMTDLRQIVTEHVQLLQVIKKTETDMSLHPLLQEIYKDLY
Outline: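 HEK293 cells in charcoal-stripped FBS, calcium phosphate co-transfected with GAL4-hPPAR LBD fusion, UAS-luciferase and β-galactosidase. Ligand added 6–8 h post transfection, full dose–response, harvested 14–16 h later. Luciferase normalized to β-galactosidase.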

[5] = target: T3, Peroxisome proliferator-activated receptor alpha (Mus musculus) (UniProt P23204); test: Agonist activity at human PPARalpha in mouse hepatocytes assessed as induction of Fgf21 mRNA expression at 50 uM incubated for 16 hrs by quantitative real-time PCR analysis; type: cell-based; conditions: Hepatocyte, filed as agonist
T3 sequence (whole entry): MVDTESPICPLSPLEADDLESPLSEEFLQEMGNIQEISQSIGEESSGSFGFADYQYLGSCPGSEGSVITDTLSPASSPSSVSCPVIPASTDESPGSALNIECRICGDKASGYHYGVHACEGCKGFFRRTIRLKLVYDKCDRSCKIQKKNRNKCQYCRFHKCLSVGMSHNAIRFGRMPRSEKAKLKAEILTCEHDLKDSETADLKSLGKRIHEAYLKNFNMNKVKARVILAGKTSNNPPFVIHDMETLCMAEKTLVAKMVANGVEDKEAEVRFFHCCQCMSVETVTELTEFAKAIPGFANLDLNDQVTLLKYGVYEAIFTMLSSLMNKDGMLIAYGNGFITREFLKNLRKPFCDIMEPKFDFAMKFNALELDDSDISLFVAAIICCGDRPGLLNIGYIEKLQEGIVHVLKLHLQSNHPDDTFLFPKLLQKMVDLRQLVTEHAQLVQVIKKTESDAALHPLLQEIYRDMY
Outline: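 Collagenase-perfused mouse primary hepatocytes from WT mice, plated 2 h in attachment medium, overnight in M199 with 5% charcoal-stripped FBS and 1 nM insulin. Treated next day in serum-free M199 with 50 μM compound for 16 h. RNA qPCR (SYBR Green), comparative Ct method.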

[6] = target: T4, Peroxisome proliferator-activated receptor alpha (Homo sapiens) (UniProt Q07869); test: Stabilization of human PPARalpha LBD assessed as change in melting temperature at 25 uM by thermal shift assay
T4 sequence (whole entry): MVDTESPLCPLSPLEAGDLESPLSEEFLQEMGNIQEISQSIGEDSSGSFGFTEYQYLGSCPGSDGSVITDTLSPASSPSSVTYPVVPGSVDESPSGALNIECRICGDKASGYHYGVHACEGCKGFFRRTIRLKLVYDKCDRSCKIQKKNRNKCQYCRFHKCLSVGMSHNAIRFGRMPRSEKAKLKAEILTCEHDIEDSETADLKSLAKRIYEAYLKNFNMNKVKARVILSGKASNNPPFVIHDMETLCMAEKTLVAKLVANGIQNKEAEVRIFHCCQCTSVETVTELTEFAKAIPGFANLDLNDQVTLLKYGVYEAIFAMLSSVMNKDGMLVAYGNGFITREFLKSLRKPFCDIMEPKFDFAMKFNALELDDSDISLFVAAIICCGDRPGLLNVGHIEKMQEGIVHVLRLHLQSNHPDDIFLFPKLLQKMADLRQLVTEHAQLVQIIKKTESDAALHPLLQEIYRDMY
Outline: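 Purified hPPAR LBD at 1 mg/mL (∼25 μM) with ligand (α-LBD at 25 μM; γ- and δ-LBD at 50 μM). Static light scattering at 473 nm from 25 to 70 °C in 0.5 °C steps, 1 °C/min. Tm from four-parameter fit; ΔTm relative to DMSO; mean ± SEM, N = 3.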

[7] = Tmax in C57BL/6 mouse at 100 mg/kg, po measured upto 24 hrs by LC-MS/MS analysis; conditions: in vivo
[8] = test system: Danio rerio; test: In vivo agonist activity at human GFP-tagged PPARalpha in transgenic zebrafish assessed as increase in GFP expression in yolk sac at 1.5 uM measured after 14 hrs by microscopy

SMILES	k el [1] [s⁻¹]	Tmax [2] [h]	Activity [3]	EC50 [4] [µM]	Activity [5]	ΔTm [6] [°C]	Tmax [7] [h]	Activity [8]
CCCCCCCCCCCCCCCc1cccc(OC(C)(C)C(=O)O)c1	8.28e-05	0.5	Active	0.9	Active	10.8	4	
CCCCCC/C=C\CCCCCCCc1cccc(OC(C)(C)C(=O)O)c1			Active	1.78	Active	3.8		
CCCCCCCCCCCCCCCc1cccc(OC(C)=O)c1C(=O)O			Active			17.4		Active
